Tested on: MS2 coat protein
Assay: apparent Kd, MS2 coat protein; higher = weaker binding; RNA-MaP array; FMN 200 µM where present
Method in brief: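 Two titrations, one without ligand and one with constant ligand, were run with SNAP-549-labelled MS2 coat protein from 0.7 or 1.5 nM, doubling to 3 µM. The targets were designs transcribed by stalled E. coli RNA polymerase on Illumina sequencing-chip clusters, in 100 mM Tris-HCl pH 7.5, 80 mM KCl, 4 mM MgCl2, BSA, DTT, yeast tRNA and Tween-20. The apparent Kd is the median of filtered per-cluster binding-curve fits, with green signal normalised to red-channel RNA signal and control-cluster median Fmax.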

[1] = ligand present: flavin mononucleotide, designed as: ON switch for flavin mononucleotide
[2] = designed as: ON switch for flavin mononucleotide, no ligand
[3] = designed as: OFF switch for flavin mononucleotide, no ligand
[4] = ligand present: flavin mononucleotide, designed as: OFF switch for flavin mononucleotide

Sequence	apparent Kd [1]	apparent Kd [2]	apparent Kd [3]	apparent Kd [4]
GUCUGAUUGUAGAAGGUACUUAAUACUCAUGUAACAUGAGGAUCACCCAUGUAUCAACAAUAUUGUAAGGAUAUACAAAUCUCA	222 nM			
GAUCCGUCCUAGAAGGCCAUUCAACAUGAGGAUCACCCAUGUGCGAACUGGAGGAUAUAGGUGGGAUAGGCCUAGGGCCCGGUC	6.12 nM	9.38 nM		
CGCAUGGAGGGAGGAUAUGACAUGAGGAUCACCCAUGUAAAGGAUCCGACGUCAGAAGGCCCUAAGAAUUUACACAUUCUCUUA			119 nM	26.7 nM
UAUAUAUAAUAUAUUAACAUGAGGAUCACCCAUGUCGCUAGACAGGAUAUAUUUAAUUUUUUUAAGUAGAAGGGUCAUAUAAUU	80.9 nM	68.3 nM		
AUUUCAGUCAGAGGAUAUUGUUUAUCUCUAUUGCAAGAAGGCUGAUCUUACUACCCACUUAUGAAACAUGAGGAUCACCCAUGU	16.8 nM	20.8 nM		
AAGGAUAGAGGAUAUACAUAGAUACAGAUUCAUGUAGUCCUACAUGAGGAUCACCCAUGUAGAAGGCUAUCCUA			15.6 nM	83.8 nM
UUACAUACAAAGGUACAUGAGGAUCACCCAUGUUUGUUGGGAAGAAGGGUAACAAUACUACACAUACAGGAUAUUUCACAAACA	35.4 nM	49 nM		
UUAGCAACAUGAGGAUCACCCAUGUAGGAUAUCGCUAUUGUAAUCAUGAAACAUGAUUACAAUAGCGAGAAGGACAUAUGCUAC			11.2 nM	12.1 nM
CAGCGAUAGCUGAAUGGUACAUGGGAGGAUAUGGGUUGACAUGAGGAUCACCCAUGUAAAUAAUACUAGAAGGCCCAUGUACCU	9.38 nM	191 nM		
ACAAGAUCAGGAUAUACAUGAGGAUCACCCAUGUUUAUCAAAAAGGGACUUUCUUUAUGUAGAAGGGAUCUUGU			72.8 nM	70.1 nM
UCAUUGGUUGUGAGGAUAUCGGUGUGAUGGAUUGUCGAGAAGGCACAUGAGGAUCACCCAUGUUUGUUUGGGCU			577 nM	449 nM
AUCCGGAGGGAGAAGGGCUAGGAGGUCCAGCUUAUGUGUGUUGCAACAUGAGGAUCACCCAUGUAGCAGGAUAUCCCUUGUAUA			51.2 nM	214 nM
GUGACUUAUAGAGGAUAUUGACAUGAGGAUCACCCAUGUAUUUGGUAGUGUUCAAUGAAUUCUUGCGAGAAGGCUAUAAGACAC			221 nM	261 nM
CGAGAUCUUGAGAAGGCAUAAUAUAUAAUACCACAUGUUUACAUGAGGAUCACCCAUGUUACCUAUGAGGAUAUCAGGAUUUCG			18.5 nM	16.1 nM
GGUGUAUAUGAGAAGGCGAUCAUGAAACAUGAUCGAGGAUAUCAUGUAAACAUGAGGAUCACCCAUGUAUGGGAAUAUUGCACC	15 nM	133 nM		
GGGUACUAGGGAGGAUAUGGGAAGAUACAUGAGGAUCACCCAUGUUUAAGAAUGCCGAGAGGCAACUAGAAGGCCCUAGUACCU	19.7 nM	428 nM		
GGUUUGCGGCAGGAUAUCCAUCCGCGGUGUGGUGGAGAAGGGCUGACAUGAGGAUCACCCAUGUGCGUCCUGGG			33.8 nM	71.7 nM
UUUGCAUUCCGAGGAUAUUCAUAUAAUAAAUAAACAUGAGGAUCACCCAUGUGGCGAAAGCCUAGGGAGAAGGCGGAAUGCUUU	22 nM	184 nM		

Sequence	apparent Kd [1]	apparent Kd [2]	apparent Kd [3]	apparent Kd [4]
ACAUGCAAGUAGAAGGACGGAUAUUUUGAUAACGUAGGAUAUACAGAAUCAUAUCCACAUGAUAACAUGAGGAUCACCCAUGUA			11.8 nM	12.4 nM
AUUAAACAUGAGGAUCACCCAUGUGAGGAUAUGCAAAAAAAAUUAUAUUAAAAAAAAAGCAGAAGGCACAUAUA			54.7 nM	94.6 nM
AACAGUCUAGAGGAUAUGCUGGAUUAAAAUCUGGCAGAAGGCUGGACAUGAGGAUCACCCAUGUAAAUACUACC			33.6 nM	162 nM
AGUAGAUCAGGAUAUACGUAAAUGGUAAUUAUGUAACUUCUACAUGAGGAUCACCCAUGUAGAAGGGAUCUACA			13.6 nM	13.4 nM
CAAAAGCUAGGAUAUGCCAAUUGUUCCUUAAGUCAAAAUAAACAUGAGGAUCACCCAUGUAGAAGGAGCCCAAC			35.9 nM	19.8 nM
CGCUGGAUCGAGAAGGCCAUGUGGGACGCGAGCAGUGAUGUUAGGACAUGGAGGAUAUCGAACAUGAGGAUCACCCAUGUAACC	25.5 nM	438 nM		
AUAUCUCUGUAAGGAUAUAGAUGGUAUACGCCUCCGACAUGAGGAUCACCCAUGUUAUAUUUUGUCUAGAAGGUACAGUGUCGG	292 nM	656 nM		
UAAAAUCAUGUAGGAUAUGCGUGGCGAAGCUAUGCAGAAGGACAUGAGGAUCACCCAUGUCUUACUGUGCGUACACAGUUAAAG			16.7 nM	79.5 nM
AGUACGUCAGGAUAUCUGAUGUCUAACUUCGGUUAGACAUCAGAGAAGGGACAUGAGGAUCACCCAUGUACUAG			38.7 nM	42.6 nM
UUAAAUCAUGUAGGAUAUGCAUGGCGAAGCUACGCAGAAGGACAUGAGGAUCACCCAUGUUCUGGCGUCUGAGUACAGAUGCAA			20.3 nM	48.8 nM
CGUAUGUCAGGAUAUGCGUAUGCCGCUCGGGACGAGCGGCAGCAGAAGGGACAUGAGGAUCACCCAUGUUCGGG			75 nM	72.7 nM
GUCGGGUGGGUAGGAUAUGGCUAUGUCUCAUUGCUAGAAGGACCAACUGCUACAUGAGGAUCACCCAUGUCGUAGUGCACCCGG	27.5 nM	149 nM		
CAAAUCUGAGGAUAUCGAUAUUUGUACAUGAGGAUCACCCAUGUCCUAUUUAUAAAAUCCCGAGAAGGCAGUGUAU			14.6 nM	22.9 nM
GGAGCACAUGAAUACAUGAGGAUCACCCAUGUCGAAUGAUAUGAGGAUAUGGAUCGGAAAACGAUCUAGAAGGCAUAGUGCUCC	10.2 nM	76.5 nM		
AAUAACAGAGGAUAUACUAUUUUAUGUGUUUAUUGUUUUGAACAUGAGGAUCACCCAUGUAGAAGGCUGAAUGA			29.9 nM	35.8 nM
CCGUUGGGCUAGAAGGCUCCGGGAGGGCCGCGGAGAGGAUAUAGCACAUGAGGAUCACCCAUGUGGUAUGACCUUAUGUAAUCA			37.4 nM	82.7 nM
GUAGCAUUCUGAGGAUAUGGGUUCCGGAAACGGACAUGAGGAUCACCCAUGUGGCGAAAGCCAUACUAGAAGGCAGUAUGCUAC	7.46 nM	77.9 nM		
UUAUCUUGUCAAGGAUAUGUAGUAUUGAUCUGAAAACAUGAGGAUCACCCAUGUAUAUGGUGGGAACAGAAGGUGAAUGUUGAA			823 nM	727 nM
